Source: ChEMBL document CHEMBL4390651, “Indole based antimalarial compounds targeting the melatonin pathway: Their design, synthesis and biological evaluation” (Eur J Med Chem, 2019)
Active and inactive are the calls of the source. No cut-off for these calls is given here.

Legend:
[1] = molecular target: Melatonin receptor type 1A (Homo sapiens) (UniProt P48039); assay: Inhibition of human MTNR1 receptor at 500 nM to 5 uM using TMB as substrate preincubated for 1 hr followed by substrate addition by ELISA relative to control
Sequence of Melatonin receptor type 1A (Homo sapiens) (P48039 whole entry): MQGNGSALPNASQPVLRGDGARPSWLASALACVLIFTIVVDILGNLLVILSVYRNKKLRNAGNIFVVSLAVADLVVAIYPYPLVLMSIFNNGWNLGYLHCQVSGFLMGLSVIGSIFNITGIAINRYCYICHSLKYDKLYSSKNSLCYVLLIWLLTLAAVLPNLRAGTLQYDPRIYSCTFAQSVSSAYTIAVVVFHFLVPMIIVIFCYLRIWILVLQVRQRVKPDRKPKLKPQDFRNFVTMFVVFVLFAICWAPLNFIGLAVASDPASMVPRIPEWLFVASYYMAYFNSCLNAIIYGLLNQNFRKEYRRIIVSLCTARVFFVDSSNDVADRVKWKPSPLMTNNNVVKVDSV
Summary of the method: (§1)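 ELISA kit format: compounds incubated 1 h with MTNR1 receptor (5 ng/mL), melatonin as control. TMB substrate, stop solution, OD read at 450 nm; expressed as % inhibition.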

[2] = test system: Plasmodium falciparum; assay: Antimalarial activity against chloroquine resistant Plasmodium falciparum RKL9 infected in human erythrocytes assessed as reduction in parasitemia incubated for 0 to 48 hrs by Giemsa staining-based microscopic analysis; type: functional, organism-based
Summary of the method: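 Sorbitol-synchronized ring-stage culture at 1% parasitemia, 5% hematocrit in human O+ erythrocytes (RPMI 1640, 0.5% albumax, hypoxanthine, gentamicin; 37 °C, 5% CO2/5% O2/90% N2). Compounds at […] for 48 h. Parasitemia counted on Giemsa-stained smears at 0 and 48 h. DMSO control. Mean of three independent experiments ±SD.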

[3] = test system: Plasmodium falciparum; assay: Antimalarial activity against schizont stage of Plasmodium falciparum 3D7 infected in human erythrocytes assessed as parasite survival level at 10 uM measured immediately at 0 hrs by Giemsa staining-based microscopic analysis (reference value: 0%); type: functional; conditions: 3D7, 0 h
[4] = test system: Plasmodium falciparum; assay: Antimalarial activity against trophozoite stage of Plasmodium falciparum 3D7 infected in human erythrocytes assessed as parasite survival level at 10 uM incubated for 48 hrs by Giemsa staining-based microscopic analysis (reference value: 43.65 +/- 5.16%); type: functional; conditions: 3D7, 48 h
[5] = Stability of the compound in 0.01 N HCL at pH 2.0 assessed as compound remaining at 1 mg/ml incubated for 0 to 24 hrs by HPLC analysis relative to control; type: physicochemical; conditions: for remaining at 1 mg/ml: 0.01 N HCl, read-out: Stability; for Stability: buffer
Summary of the method: (§2)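 Compound stock in acetonitrile was added to 1.0 mL of fresh 0.01 N HCl (pH 2.0) or phosphate buffer (pH 7.4), held at 37 °C, and the amount remaining was measured by HPLC at intervals from 0 to 24 h.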

[6] = test system: Plasmodium falciparum; assay: Antimalarial activity against schizont stage of Plasmodium falciparum 3D7 infected in human erythrocytes assessed as parasite survival level at 10 uM incubated for 48 hrs by Giemsa staining-based microscopic analysis (reference value: 5 +/- 7.07%); type: functional; conditions: 3D7, 48 h
[7] = test system: Plasmodium falciparum; assay: Antimalarial activity against ring stage of Plasmodium falciparum 3D7 infected in human erythrocytes assessed as parasite survival level at 10 uM incubated for 48 hrs by Giemsa staining-based microscopic analysis (reference value: 51.3 +/- 1.83%); type: functional; conditions: 3D7, 48 h
[8] = test system: Plasmodium falciparum; assay: Antimalarial activity against synchronized ring stage of Plasmodium falciparum 3D7 infected in human erythrocytes assessed as inhibition of parasite growth incubated for 48 hrs by Giemsa staining-based microscopic analysis; type: functional, organism-based; conditions: 3D7, 48 h
Summary of the method: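 Sorbitol-synchronized ring-stage 3D7 in human O+ erythrocytes was exposed to four concentrations (1, 5, 10 and 20) for 48 h. Parasitemia was counted on Giemsa smears and IC50 taken from the dose-response curve. Mean ± SD of three independent experiments.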

[9] = test system: Plasmodium falciparum; assay: Antimalarial activity against ring stage of Plasmodium falciparum 3D7 infected in human erythrocytes assessed as parasite survival level at 10 uM measured immediately at 0 hrs by Giemsa staining-based microscopic analysis (reference value: 96.4 +/- 5.09%); type: functional; conditions: 3D7, 0 h
[10] = test system: Plasmodium falciparum; assay: Antimalarial activity against synchronized ring stage of Plasmodium falciparum 3D7 infected in human erythrocytes assessed as inhibition of parasite growth at 10 uM incubated for 0 to 48 hrs by Giemsa staining-based microscopic analysis; type: functional
Summary of the method: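 3D7 was sorbitol-synchronized to ring stage at 1% parasitemia, cultured in human O+ erythrocytes (5% hematocrit, RPMI 1640/albumax, 37 °C, low-O2 gas), and exposed for 48 h, with DMSO as control. Giemsa smears at 0, 12, 24, 36 and 48 h gave parasitemia and stage morphology. Mean ± SD of three independent experiments.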

[11] = test system: Plasmodium falciparum; assay: Antimalarial activity against trophozoite stage of Plasmodium falciparum 3D7 infected in human erythrocytes assessed as parasite survival level at 10 uM measured immediately at 0 hrs by Giemsa staining-based microscopic analysis (reference value: 3.55 +/- 5.02%); type: functional; conditions: 3D7, 0 h
[12] = Stability of the compound in phosphate buffer at pH 7.4 assessed as compound remaining at 1 mg/ml incubated for 0 to 24 hrs by HPLC analysis relative to control; type: physicochemical; conditions: for Stability: buffer; for remaining at 1 mg/ml: phosphate buffer, read-out: Stability; summary of the method: as §2
[13] = test system: Plasmodium falciparum; assay: Antimalarial activity against Plasmodium falciparum 3D7 infected in human erythrocytes assessed as reduction in [3H]hypoxanthine incorporation pretreated for 24 hrs followed by [3H]hypoxanthine addition and measured after 48 hrs by scintillation counting method
[14] = molecular target: Melatonin receptor type 1A (Homo sapiens) (UniProt P48039); assay: Inhibition of human MTNR1 receptor at 500 nM using TMB as substrate preincubated for 1 hr followed by substrate addition by ELISA relative to control; summary of the method: as §1
[15] = test system: Plasmodium falciparum; assay: (§3) Antimalarial activity against mixed stage of Plasmodium falciparum infected in human erythrocytes assessed as protection against melatonin-induced parasite synchronization by measuring parasitemia at 1 uM incubated for 48 hrs by Giemsa staining-based microscopic analysis (reference value: 4.76 +/- 0.61%); type: functional
[16] = test system: Plasmodium falciparum; assay: as §3, with “ring” for “mixed”, “parasitemia” for “parasitemia at”, “measured immediately” for “incubated for 48 hrs”, “23.90” for “4.76”, “0.84%)” for “0.61%)”; type: functional
[17] = test system: Plasmodium falciparum; assay: as §3, with “ring” for “mixed”, “5” for “at 1”, “11.80” for “4.76”, “9.19%)” for “0.61%)”; type: functional
[18] = test system: Plasmodium falciparum; assay: as §3, with “schizont” for “mixed”, “parasitemia” for “parasitemia at”, “measured immediately” for “incubated for 48 hrs”, “23.25” for “4.76”, “0.35%)” for “0.61%)”; type: functional
[19] = test system: Plasmodium falciparum; assay: as §3, with “troph” for “mixed”, “parasitemia” for “parasitemia at”, “measured immediately” for “incubated for 48 hrs”, “52.50” for “4.76”, “0.70%)” for “0.61%)”; type: functional
[20] = molecular target: Melatonin receptor type 1A (Homo sapiens) (UniProt P48039); assay: Inhibition of human MTNR1 receptor at 5 uM using TMB as substrate preincubated for 1 hr followed by substrate addition by ELISA relative to control; summary of the method: as §1
[21] = test system: Plasmodium falciparum; assay: as §3, with “troph” for “mixed”, “parasitemia” for “parasitemia at”, “88.20” for “4.76”, “9.19%)” for “0.61%)”; type: functional
[22] = test system: Plasmodium falciparum; assay: (§4) Antimalarial activity against schizont stage of Plasmodium falciparum infected in human erythrocytes assessed as protection against melatonin-induced parasite synchronization by measuring parasitemia 5 uM incubated for 48 hrs by Giemsa staining-based microscopic analysis (reference value: 0%); type: functional
[23] = test system: Plasmodium falciparum; assay: as §4, with “measured immediately” for “incubated for 48 hrs”, “23.25 +/- 0.35%)” for “0%)”; type: functional
[24] = test system: Plasmodium falciparum; assay: as §4, with “troph” for “schizont”, “88.20 +/- 9.19%)” for “0%)”; type: functional
[25] = test system: Plasmodium falciparum; assay: as §3, with “measured immediately at 0” for “incubated for 48”, “1.05” for “4.76”, “0.07%)” for “0.61%)”; type: functional
[26] = test system: Plasmodium falciparum; assay: as §3, with “5” for “1”, “measured immediately at 0” for “incubated for 48”, “1.05” for “4.76”, “0.07%)” for “0.61%)”; type: functional
[27] = test system: Plasmodium falciparum; assay: as §3, with “at 5” for “at 1”; type: functional
[28] = test system: Plasmodium falciparum; assay: as §4, with “troph” for “schizont”, “measured immediately” for “incubated for 48 hrs”, “52.50 +/- 0.70%)” for “0%)”; type: functional
[29] = test system: Plasmodium falciparum; assay: as §4, with “ring” for “schizont”, “measured immediately” for “incubated for 48 hrs”, “23.90 +/- 0.84%)” for “0%)”; type: functional
[30] = test system: Plasmodium falciparum; assay: as §3, with “ring” for “mixed”, “parasitemia” for “parasitemia at”, “11.80” for “4.76”, “9.19%)” for “0.61%)”; type: functional
[31] = test system: Plasmodium falciparum; assay: Antimalarial activity against schizont stage of Plasmodium falciparum infected in human erythrocytes assessed as protection against melatonin-induced parasite synchronization by measuring parasitemia 1 uM incubated for 48 hrs by Giemsa staining-based microscopic analysis (reference value: 0%); type: functional

| Structure (SMILES) | inhibition [2] | survival at 10 µM [3] [%] | survival at 10 µM [4] [%] | remaining at 1 mg/ml [5] [%] | survival at 10 µM [6] [%] | survival at 10 µM [7] [%] | IC50 [8] [nM] | survival at 10 µM [9] [%] | growth inhibition (GI) [10] | survival at 10 µM [11] [%] | Stability [12] | Stability [5] | remaining at 1 mg/ml [12] [%] | other results |
| --- | --- | --- | --- | --- | --- | --- | --- | --- | --- | --- | --- | --- | --- | --- |
| CC/N=C(/c1ccc(C)cc1)c1[nH]c2ccccc2c1CCNC(=O)OC | Dose dependent effect | 0 | 97.5 | 20 | 2.5 | 0 | 4280 | 93 | Active | 7 | Unstable | – | – | inhibition [1]: inactive |
| C/N=C(/c1ccccc1)c1[nH]c2ccccc2c1CCNC(=O)OC | Dose dependent effect | 0 | 77.5 | – | 5 | 17.5 | 890 | 95.8 | Active | 4.15 | Unstable | Unstable | – | – |
| C/N=C(\c1[nH]c2ccccc2c1CCNC(=O)OC)c1c(F)cccc1F | Dose dependent effect | 2.82 | 27.5 | 90 | 11.2 | 61.2 | 730 | 93 | Active | 3 | – | – | 95 | – |
| C/N=C(\c1cc(Br)cs1)c1[nH]c2ccccc2c1CCNC(=O)OC | – | – | – | – | – | – | – | – | – | – | – | – | – | inhibition at 10 µM [10]: 15% |
| CC(C)=C[C@H]1C[C@@](C)(/C=C/c2[nH]c3ccccc3c2CCN(C)C)n2c1c(CCN(C)C)c1ccccc12 | – | – | – | – | – | – | – | – | – | – | – | – | – | IC50 [13]: 150 to 1420 nM |
| C/N=C(/c1cc(C(F)(F)F)cc(C(F)(F)F)c1)c1[nH]c2ccc(OC)cc2c1CCNC(=O)OC | Dose dependent effect | 0 | 95 | – | 0 | 4.95 | 740 | 95 | Active | 5 | – | Unstable | 60 | inhibition [14]: 75%; Activity [15]: 2.8%; Activity [16]: 24.2%; Activity [17]: 27.25%; Activity [18]: 22.95%; Activity [19]: 53.8%; inhibition [20]: 85%; Activity [21]: 79.1%; Activity [22]: 1.85%; Activity [23]: 21.85%; Activity [24]: 70.9%; Activity [25]: 1.15%; Activity [26]: 1.1%; Activity [27]: 1.65%; Activity [28]: 53.25%; Activity [29]: 24.1%; Activity [30]: 18%; Activity [31]: 2.9% |
